From PubChem BioAssay
MrgX1 antagonist = blocks BAM8-22 activation of human MrgX1 receptor; MRGX1-HEK293 calcium flux, Fluo-4, BAM8-22 antagonism; hits give low values; Q96LB2; 1.3% of 310,000 active; B-score at 10 µM; AID 588676;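 active means calcium-response B-score plate-corrected more than 3 library SD below zero, starting fluorescence within 5 deviations, no agonist response on first addition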;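 further: peak minus trough fluorescence over baseline after final BAM8-22 challenge near maximal dose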
RGS4 block = inhibitors of human RGS4. B-score at 10 µM. 0.45% of 310,000 active. HEK293 M3R/RGS4 inducible, Fluo-4 calcium flux; hits give high values; triggered by carbachol at its EC20. AID 463165;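 active means B-score, a plate-corrected calcium signal, over three deviations above library mean, with baseline fluorescence within five deviations of library mean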;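 further: RGS4 expression induced by doxycycline in cells with stable M3 receptor; B-score is computed from the integrated fluorescence ratio over baseline after carbachol; higher B-score means a larger calcium signal and so more RGS4 inhibition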
Target sequence (P49798 whole entry, looked up): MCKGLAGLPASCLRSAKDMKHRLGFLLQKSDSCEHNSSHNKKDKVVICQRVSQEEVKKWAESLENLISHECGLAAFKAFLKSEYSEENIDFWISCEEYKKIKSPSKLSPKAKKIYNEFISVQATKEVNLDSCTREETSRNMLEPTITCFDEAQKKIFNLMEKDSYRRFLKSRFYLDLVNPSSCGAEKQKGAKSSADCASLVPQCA
RGS4 pot = potentiators or activators of RGS4; 0.92% of 310,000 active; HEK293 M3R/inducible RGS4, carbachol calcium flux Fluo4; hits give low values; B-score at 10 µM; AID 463111;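 active means B-score of the integrated calcium signal more than 4 SD below the library mean, with starting fluorescence not abnormally high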;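 further: negative B-score means reduced calcium response which marks RGS4 activation or potentiation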
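System – HEK293 FlpIn-TREx cells, stable M3R, doxycycline-inducible RGS4 · Reagent – ECmax carbachol challenge · Times – compound preincubation 20 min at room temperature before agonist · Technique – Fluo4 fluorescence kinetic imaging of calcium · Measure – B score of integrated Fluo4 ratio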
MrgX1 allo act = human MrgX1 positive allosteric modulation, primary screen | 0.63% of 310,000 active | AID 588675 | B-score at 10 µM | MrgX1-HEK293, Fluo-4 calcium flux, FDSS; hits give high values | Q96LB2;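 active means plate-corrected calcium response at least 3 library SD above typical, normal starting fluorescence, not activating the receptor alone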;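 further: compound read alongside a low EC10 to EC30 dose of BAM8-22 agonist; peak minus trough fluorescence over baseline measured at the second addition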
MrgX1 agonist = activates human MrgX1 receptor signaling | MrgX1-HEK293 cells, Fluo-4 calcium fluorescence, agonist mode; hits give high values | Q96LB2 | 0.44% of 310,000 active | B-score at 10 µM;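 active means calcium response B-score plate-corrected fluorescence ratio at least 3 library SD, with starting fluorescence B-score inside 5 SD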
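Material – MrgX1-expressing HEK293 cells · Input – 15,000 cells seeded per well · Dosing – compound as first of three additions · Times – overnight seeding, then 1 h dark dye loading · Measured by – kinetic Fluo-4 NW fluorescence of intracellular calcium · Read-out – B-scored fluorescence response ratio · Benchmarks – positive and negative control wells on each plate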
* = called active by the depositor. In the library only some 3.5% were active in any assay of this set; here they are far more common.

CN(CCCNC(=O)c1cc2c(Cl)nc3ccccc3c2s1)Cc1ccccc1 was read as MrgX1 antagonist inactive, RGS4 block inactive, RGS4 pot inactive, MrgX1 allo act inactive and MrgX1 agonist inactive.
For CN(C)c1ccc(/C=C2\C(=N)N3C(=NC2=O)Sc2cc(S(C)(=O)=O)ccc23)cc1 the results were MrgX1 antagonist inactive, RGS4 block inactive, RGS4 pot inactive, MrgX1 allo act inactive and MrgX1 agonist 29.5*.
For N#CC(=C=[N-])C1=C(C#N)C(c2ccccc2F)C([n+]2ccccc2)C(O)(C2CC2)N1 (stereo not given) the results were MrgX1 antagonist inactive, RGS4 block inactive, RGS4 pot inactive, MrgX1 allo act inactive and MrgX1 agonist 47.7*.
O=C(O)/C=C/C(=O)Nc1cc(F)ccc1F was read as MrgX1 antagonist inactive, RGS4 block inactive, RGS4 pot inactive, MrgX1 allo act inactive and MrgX1 agonist inactive.
`COCCN(C(=O)Cc1cccs1)C(C(=O)NC1CCCC1)c1cc(OC)c(OC)c(OC)c1` (stereo not given) gave MrgX1 antagonist inactive, RGS4 block inactive, RGS4 pot inactive, MrgX1 allo act inactive and MrgX1 agonist inactive.
Screening Cc1ccc(S(=O)(=O)Nc2ccccc2CNC2CCCCC2)cc1 returned MrgX1 antagonist inactive, RGS4 block inactive, RGS4 pot inactive, MrgX1 allo act inactive and MrgX1 agonist inactive.
`CN(CC(=O)Nc1cccc(S(=O)(=O)N2CCCC2)c1)CC(=O)Nc1ccc(Cl)c(C(F)(F)F)c1` gave MrgX1 antagonist inactive, RGS4 block inactive, RGS4 pot inactive, MrgX1 allo act inactive and MrgX1 agonist inactive.
`O=C(OCC(=O)N1CCCC1=O)c1cc(Cl)ccc1O` gave MrgX1 antagonist inactive, RGS4 block inactive, RGS4 pot inactive, MrgX1 allo act inactive and MrgX1 agonist inactive.
For CCNC(=S)Nc1ccc(Cl)c([N+](=O)[O-])c1 the results were MrgX1 antagonist -5.77*, RGS4 block inactive, RGS4 pot inactive, MrgX1 allo act inactive and MrgX1 agonist inactive.
`COCCn1c(Cc2ccccc2)nnc1SCC(=O)N1CCCCC1C` (stereo not given) gave MrgX1 antagonist -8.19*, RGS4 block inactive, RGS4 pot inactive, MrgX1 allo act inactive and MrgX1 agonist inactive.
For Fc1ccc(C2CCNCC2COc2ccc3c(c2)OCO3)cc1 (stereo not given) the results were MrgX1 antagonist inactive, RGS4 block inactive, RGS4 pot -8.75*, MrgX1 allo act inactive and MrgX1 agonist inactive.
CCC(C(=O)NC1CCCC1)N(C(=O)c1snc(C(N)=O)c1N)c1ccc(C)cc1C (stereo not given) was read as MrgX1 antagonist inactive, RGS4 block inactive, RGS4 pot inactive, MrgX1 allo act inactive and MrgX1 agonist inactive.
For Cc1ccc(C#CC[N+]2(CC#Cc3ccc(C)cc3)CCCCC2)cc1 the results were MrgX1 antagonist inactive, RGS4 block inactive, RGS4 pot -7.13*, MrgX1 allo act inactive and MrgX1 agonist inactive.
`CCCCC(=O)N(c1ccc(C(=O)O)cc1)c1nc(-c2ccc(Cl)cc2)c(CC)s1` gave MrgX1 antagonist inactive, RGS4 block inactive, RGS4 pot -7.37*, MrgX1 allo act inactive and MrgX1 agonist inactive.
For C=C1CCN([C@@H](CC(C)C)C(=O)NCCC(C)C)S(=O)(=O)c2ccccc21 the results were MrgX1 antagonist inactive, RGS4 block inactive, RGS4 pot inactive, MrgX1 allo act inactive and MrgX1 agonist inactive.
`CC1(c2nnc(Cc3ccccc3)o2)CC(c2ccc([N+](=O)[O-])cc2)=NO1` (stereo not given) gave MrgX1 antagonist inactive, RGS4 block inactive, RGS4 pot inactive, MrgX1 allo act inactive and MrgX1 agonist inactive.
For CCOC(=O)c1c(C)n(-c2ccc(C)cc2)c2c(C(C(C)=O)C(=O)O)c(Br)c(O)c(O)c12 (stereo not given) the results were MrgX1 antagonist inactive, RGS4 block inactive, RGS4 pot inactive, MrgX1 allo act inactive and MrgX1 agonist inactive.
`c1ccc(N2CCN(c3ncnc4sc5c(c34)CCC5)CC2)cc1` gave MrgX1 antagonist inactive, RGS4 block inactive, RGS4 pot inactive, MrgX1 allo act inactive and MrgX1 agonist inactive.
Screening COc1ccccc1/C=C/C(=O)N1CCOCC1 returned MrgX1 antagonist inactive, RGS4 block inactive, RGS4 pot -7.78*, MrgX1 allo act inactive and MrgX1 agonist inactive.
